OX1R antag-1: antagonists of human orexin 1 receptor (OX1R); Orexin/Hypocretin receptor type 1 (Homo sapiens), O43613; OX1R-expressing cells, FRET antagonist read-out; inhibition, % at 6.6 µM; actives 1.8% (n = 330,000); AID 485270, 2010; in the data active means inhibition mostly above about 38%, no sharp cut-off; inactive means mostly below about 40%
Target sequence (O43613 whole entry, looked up): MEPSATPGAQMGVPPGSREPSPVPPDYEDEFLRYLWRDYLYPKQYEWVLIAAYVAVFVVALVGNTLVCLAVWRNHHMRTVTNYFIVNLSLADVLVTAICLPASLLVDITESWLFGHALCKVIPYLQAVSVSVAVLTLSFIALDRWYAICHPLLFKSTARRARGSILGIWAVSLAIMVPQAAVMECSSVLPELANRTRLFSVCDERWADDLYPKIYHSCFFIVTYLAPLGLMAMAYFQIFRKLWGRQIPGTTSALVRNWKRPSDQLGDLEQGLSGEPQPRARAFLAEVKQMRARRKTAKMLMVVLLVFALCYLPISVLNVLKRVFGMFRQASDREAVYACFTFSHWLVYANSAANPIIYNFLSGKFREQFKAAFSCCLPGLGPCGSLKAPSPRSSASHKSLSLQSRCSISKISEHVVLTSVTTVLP
CHO parental Ca: ATP-evoked calcium signal inhibitors, parental CHO, primary screen, counter-screen for OX1R antagonist project, cell-based, fluorescence, Fluo-8 calcium dye; actives 0.63% (n = 330,000); AID 463079, 2010; inhibition, % at 5.6 µM; parental CHO-K1, ATP-induced calcium, Fluo-8 fluorescence;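 active means inhibition above that plate's mean sample inhibition plus 3 SD, cut at about 26% in these data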
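Test system: parental CHO cells; detection: calcium-sensitive Fluo-8 fluorescence; evaluation: percent inhibition of calcium signal; also added: ATP as calcium-mobilizing challenge; repeats: one well per compound; control set: ATP-challenged DMSO wells low, unchallenged DMSO wells high; compound: single nominal dose of 5.6 µM per compound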
OX1R antag-2: OX1R (HCRTR1) antagonists, primary screen, fluorescence, CHO/OX1R cells, Fluo-8 calcium, orexin A; AID 434989, 2010; Orexin/Hypocretin receptor type 1 (Homo sapiens), O43613; actives 0.43% (n = 330,000); Fluo-8 calcium fluorescence; inhibition, % at 5 µM;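 active means inhibition above its plate's threshold, mean inhibition of all tested compounds on the plate plus 3 SD, cut at about 37% in these data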
TAAR1 antagonist: human TAAR1 antagonists, primary screen, Fluo-8 calcium fluorescence, CHO RD-HGA16 cells; Trace amine-associated receptor 1 (Homo sapiens), Q96RJ0; antagonist; inhibition, % at 3 µM; actives 1.5% (n = 360,000);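 active means inhibition above a per-plate cutoff, the mean inhibition of test compounds on that plate plus 3 SD, cut at about 49% in these data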
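Test system: RD-HGA16 CHO cells with stable hTAAR1 and Gα16 / Probe or stimulus: EC80 β-phenethylamine stimulus / Times: seeding 17-24 h prior, 75-min 37 °C, 30-min RT dye loading / Detection: Fluo-8 calcium-sensitive fluorescence / Read-out basis: % inhibition scaled between DMSO and EC80 PEA controls / Repeats: singlicate, one well per test compound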
TAAR1 ag: human TAAR1 agonists, primary screen, Fluo-8 calcium fluorescence, CHO RD-HGA16 cells. Trace amine-associated receptor 1 (Homo sapiens), Q96RJ0. vehicle wells 0%, saturating PEA agonist 100%. activation, % at 3 µM. actives 0.99% (n = 360,000). AID 624467, 2012;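 active means activation above the mean activation of all test compounds in the run plus 3 SD, cut at about 38% in these data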
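Test system: RD-HGA16 (CHO) cells co-expressing Gα16 and hTAAR1; dosing: one-point dosing at 3 µM (nominal); timing: 17-24 h seeding, 75 min 37 °C dye, 30 min RT; signal: kinetic Fluo-8 calcium fluorescence; read-out basis: % activation relative to PEA EC100 response; controls: DMSO and PEA EC100; replicates: n 1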
OX1R Fluo8 conf: OX1R (HCRTR1) antagonists, confirmation, fluorescence, CHO/OX1R cells, Fluo-8 calcium, orexin A; shares compounds with OX1R antag-2; orexin A calcium Fluo-8 fluorescence; inhibition, % at 5 µM; actives 38% (n = 1,100); in the data active means inhibition above about 29%
CHO Ca counter: ATP-evoked calcium inhibition in parental CHO, counter-screen for OX1R antagonist project, cell-based, fluorescence, CHO-K1, triplicate. shares compounds with OX1R antag-2. ATP-induced calcium, Fluo-8 fluorescence. inhibition, % at 5.6 µM. actives 9.3% (n = 1,100). AID 492965, 2010;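 active means inhibition above a per-plate limit, the mean inhibition of that plate's test compounds plus 3 SD, cut at about 25% in these data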
OX1R HTRF conf: OX1R (HCRTR1) antagonists, confirmation, cell-based, HTRF | actives 49% (n = 1,800) | OX1R-expressing cells, HTRF antagonist assay | inhibition, % at 6.6 µM | shares compounds with OX1R antag-1 | AID 492964, 2010; in the data active means inhibition above about 55%;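 further: CHO cells expressing OX1R stimulated with orexin A at about EC80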
CHO-K1 HTRF cnt: signal inhibition in parental CHO-K1 cells, counter-screen for OX1R antagonist project, cell-based, HTRF; actives 48% (n = 1,800); AID 493232, 2011; inhibition, % at 6.6 µM; HTRF counterscreen; shares compounds with OX1R antag-1; in the data active means inhibition above about 17%
Hits are given with their value; i = inactive; nt = no result given. Rows were chosen to be rich in hits. Some 4% of all compounds tested hit in one or more screens of this group.

SMILES	OX1R antag-1	CHO parental Ca	OX1R antag-2	TAAR1 antagonist	TAAR1 ag	OX1R Fluo8 conf	CHO Ca counter	OX1R HTRF conf	CHO-K1 HTRF cnt
O=C1NC[C@H](c2ccccc2)OC(=O)[C@H](Cc2ccc(F)cc2)C/C=C\C[C@H]1CC(=O)N(CCO)Cc1ccccc1	54.0	i	54.0	81.5	38.2	30.1	i	i	i
O=C(NCCO)c1ccc2c3n(nc2c1)-c1ccc(Cl)cc1CO3	i	i	i	i	i	nt	nt	nt	nt
COCCCNC(=O)CCC(=O)NNc1nc2ccccc2c2nc(-c3ccccc3)nn12	95.3	i	i	i	i	28.9	i	81.5	i
O=C(NC(Cc1c[nH]c2ccccc12)C(=O)N/N=C/c1ccc(Cl)cc1)c1cccs1 (stereo not drawn)	98.3	i	48.5	i	i	64.0	i	80.7	i
COc1cccc(NC(=O)CN(C)C(=O)c2ccccc2-c2nc3ccccc3s2)c1	99.8	i	i	i	i	i	i	88.4	i
Cc1nc(/C(=N/O)C(N)=O)cs1	i	i	i	i	i	nt	nt	nt	nt
C=CCNc1oc(-c2cccc3ccccc23)nc1C#N	68.6	i	42.9	i	i	i	i	54.7	i
C=CCSc1nnc(-c2cc3c(s2)-c2ccccc2CC3)o1	i	i	i	i	i	i	i	nt	nt
CCc1cc(C(=O)OCC(=O)N2CCC(c3ccccc3)=N2)sc1C	80.1	i	54.3	i	i	78.1	i	91.6	i
COc1ccc2[nH]cc(/C=C/C(=O)c3ccccc3)c2c1	59.2	i	i	i	i	i	i	i	i
COc1ccc2oc(=Nc3cc(F)ccc3F)c(C(N)=O)cc2c1	87.0	i	i	i	i	42.7	i	75.5	i
CC1CN(C(=O)c2ccccc2NS(=O)(=O)c2ccc(Cl)cc2)CC(C)O1 (stereo not drawn)	i	i	i	i	i	nt	nt	nt	nt
CCNC(=O)N1CCN(c2ccc(N3CCN(Cc4ccccc4)[C@@H](C)C3)c(C)c2)[C@@H](C)C1	nt	nt	nt	i	i	nt	nt	nt	nt
O=S(=O)(CCSc1nc2ccccc2o1)c1nc2ccccc2s1	41.1	i	61.6	i	i	i	i	i	i
Cc1cnc(NC(=O)c2ccc(-c3nc4ccccc4s3)o2)s1	106.4	i	82.0	i	i	82.8	i	100.7	i
O=C(N/N=C/c1ccc([N+](=O)[O-])o1)c1cc2ccccc2o1	i	i	i	i	i	nt	nt	nt	nt
CCNc1oc(-c2cccc3ccccc23)nc1C#N	89.2	i	55.0	i	i	39.2	i	78.1	i
O=C(COC(=O)c1cc(S(=O)(=O)N2CCOCC2)ccc1F)NCCc1ccc(F)cc1	i	i	i	i	i	nt	nt	nt	nt
C/C(=N\NC(=O)CCc1c(C)n[nH]c1C)c1ccc([N+](=O)[O-])cc1	i	i	i	i	i	nt	nt	nt	nt
CCCCS(=O)(=O)N1CCCc2nc(CC)c(CC)cc21	nt	nt	nt	i	i	nt	nt	nt	nt
CC(C)C(NS(=O)(=O)c1ccccc1)C(=O)NC1CCCC1 (stereo not drawn)	i	i	i	i	i	nt	nt	nt	nt
O=C(CNS(=O)(=O)c1ccccc1)N1CCN(Cc2ccccc2)CC1	i	i	i	i	i	nt	nt	nt	nt
CCN(c1ccccc1)S(=O)(=O)c1ccc(Cl)c(NC(=O)CNC(C)c2ccccc2)c1 (stereo not drawn)	28.1	i	50.1	i	i	i	37.4	i	i
COc1ccc(Cl)cc1NC(=O)C[n+]1cccc(C)c1	i	i	i	i	i	nt	nt	nt	nt
